Experimental data published in ChEMBL document CHEMBL3046282, “Synthesis, insecticidal activity, crystal structure, and molecular docking studies of nitenpyram analogues with an ω-hydroxyalkyl ester arm anchored on the tetrahydropyrimidine ring” (2012).
In brackets after ≈: the same amount, converted by molar mass. Activity calls are given as the source filed them. The calls are words filed in the database; no cut-off is given here.

Assays:
[1] = system: Nilaparvata lugens; assay: Insecticidal activity against Nilaparvata lugens (brown planthopper) assessed as mortality at 25 degC after 72 hr; assay type: functional
[2] = system: Nilaparvata lugens; assay: Insecticidal activity against Nilaparvata lugens (brown planthopper) assessed as mortality at 25 degC after 72 hr at 20 mg/L; assay type: functional
Method in brief: (§1)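 Standard spray test with slight modification. Compounds dissolved in DMF, then serially diluted with water containing Triton X-80 (0.1 mg/L). Groups of 12 insects in glass Petri dishes sprayed with a Potter sprayer, air-dried, then held under normal rearing conditions (25±1 °C, […], 12 h light). Scored at 72 h on a 0–100 scale against a negative control, using kill count and size of live insects. Three replicates.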

[3] = system: Nilaparvata lugens; assay: Insecticidal activity against Nilaparvata lugens (brown planthopper) assessed as mortality at 25 degC after 72 hr at 100 mg/L; assay type: functional; method in brief: as §1
[4] = system: Myzus persicae; assay: Insecticidal activity against Myzus persicae (green peach aphid) assessed as mortality at 25 degC after 72 hr at 20 mg/L; assay type: functional
[5] = system: Nilaparvata lugens; assay: Insecticidal activity against Nilaparvata lugens (brown planthopper) assessed as mortality at 25 degC after 72 hr at 4 mg/L; assay type: functional; method in brief: as §1
[6] = system: Myzus persicae; assay: Insecticidal activity against Myzus persicae (green peach aphid) assessed as mortality at 25 degC after 72 hr at 4 mg/L; assay type: functional
[7] = Binding affinity to nicotinic acetylcholine receptor assessed as hydrogen bonding
[8] = system: Myzus persicae; assay: Insecticidal activity against Myzus persicae (green peach aphid) assessed as mortality at 25 degC after 72 hr at 100 mg/L; assay type: functional

Compound	LC50 [1]	mortality at 20 µg/mL [2]	mortality at 100 µg/mL [3]	mortality at 20 µg/mL [4]	mortality at 4 µg/mL [5]	mortality at 4 µg/mL [6]	Activity [7]	mortality at 100 µg/mL [8]
CCN(Cc1ccc(Cl)nc1)C1=C([N+](=O)[O-])CN(CCC(=O)OCCO)CN1C	0.154 µg/mL (≈ 0.36 µM)	100%	100%	100%	100%	100%	Active	100%
CCCOC(=O)CCN1CC([N+](=O)[O-])=C(N(CC)Cc2ccc(Cl)nc2)N(C)C1		100%	100%		75%			
CCN(Cc1ccc(Cl)nc1)C1=C([N+](=O)[O-])CN(CCCC(=O)OCCCO)CN1C		80%	100%	92%				100%
CCN(Cc1ccc(Cl)nc1)C1=C([N+](=O)[O-])CN(CCCC(=O)OCCCCCCO)CN1C		10%	90%	10%				88%
CCN(Cc1ccc(Cl)nc1)C1=C([N+](=O)[O-])CN(CC(=O)OCCCCCO)CN1C		23%	90%	25%				100%
CCC(C)C(C(=O)OCCO)N1CC([N+](=O)[O-])=C(N(CC)Cc2ccc(Cl)nc2)N(C)C1 (single isomer, unassigned; (+))		95%	100%	95%	35%	30%		100%
CCN(Cc1ccc(Cl)nc1)C1=C([N+](=O)[O-])CN(C(Cc2ccccc2)C(=O)OCCO)CN1C (stereo unspecified)		20%	80%	15%				90%
CCN(Cc1ccc(Cl)nc1)C1=C([N+](=O)[O-])CN(CCC(=O)OCCCCCO)CN1C		40%	100%	50%				98%
CCN(Cc1ccc(Cl)nc1)C1=C([N+](=O)[O-])CN(CC(=O)OCCCO)CN1C		45%	100%	50%				100%
CCN(Cc1ccc(Cl)nc1)C1=C([N+](=O)[O-])CN(CCC(=O)OC(C)C)CN1C		100%	100%		70%			
CCN(Cc1ccc(Cl)nc1)C1=C([N+](=O)[O-])CN(C(Cc2ccc(O)cc2)C(=O)OCCO)CN1C (single isomer, unassigned; (+))		15%	80%	10%				85%
CCN(Cc1ccc(Cl)nc1)C1=C([N+](=O)[O-])CN(C(CC(C)C)C(=O)OC)CN1C (stereo unspecified)	0.216 µg/mL (≈ 0.491 µM)	100%	100%		50%			
CCN(Cc1ccc(Cl)nc1)C1=C([N+](=O)[O-])CN(CCC(=O)OCCCCCCO)CN1C		25%	90%	33%				95%
